{"source": "ChEMBL document CHEMBL4414600", "about": "“Discovery of a Furanopyrimidine-Based Epidermal Growth Factor Receptor Inhibitor (DBPR112) as a Clinical Candidate for the Treatment of Non-Small Cell Lung Cancer” (J Med Chem, 2019)", "key": {"[1]": {"assay": "in vivo", "conditions": "rat, po, 23.6 mg/kg"}, "[2]": {"target": "T1, Cytoplasmic tyrosine-protein kinase BMX (Homo sapiens) (UniProt P51813)", "T1 sequence (whole entry)": "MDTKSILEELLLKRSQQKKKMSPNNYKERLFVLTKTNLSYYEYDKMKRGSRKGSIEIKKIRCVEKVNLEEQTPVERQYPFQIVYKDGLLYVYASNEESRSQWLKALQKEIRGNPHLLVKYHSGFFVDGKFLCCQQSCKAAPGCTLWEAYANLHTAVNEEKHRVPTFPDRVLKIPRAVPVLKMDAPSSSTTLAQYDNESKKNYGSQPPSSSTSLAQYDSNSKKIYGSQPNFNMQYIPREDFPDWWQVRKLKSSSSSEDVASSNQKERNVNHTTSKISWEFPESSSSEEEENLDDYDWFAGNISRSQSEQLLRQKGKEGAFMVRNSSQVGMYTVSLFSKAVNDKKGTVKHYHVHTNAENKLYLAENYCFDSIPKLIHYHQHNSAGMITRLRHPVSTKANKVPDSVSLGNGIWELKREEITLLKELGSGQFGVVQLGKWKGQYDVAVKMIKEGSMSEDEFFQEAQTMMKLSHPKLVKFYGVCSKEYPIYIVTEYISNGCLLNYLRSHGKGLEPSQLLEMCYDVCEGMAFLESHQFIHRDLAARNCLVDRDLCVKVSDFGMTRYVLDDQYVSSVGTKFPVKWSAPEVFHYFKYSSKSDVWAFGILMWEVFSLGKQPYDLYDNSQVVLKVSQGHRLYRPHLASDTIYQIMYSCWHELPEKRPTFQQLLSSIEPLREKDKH", "assay": "Binding affinity to wild-type human full length BMX (M1 to H675 residues) expressed in bacterial expression system assessed as residual binding level at 10000 nM by Kinomescan method relative to control", "outline": "(§1)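 KINOMEScan competition binding panel run at 10,000 nM compound, with results expressed as percent of control binding. S(10) is the fraction of non-mutant kinases below 10% of control, out of 395 tested.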"}, "[3]": {"target": "T2, Tyrosine-protein kinase Tec (Homo sapiens) (UniProt P42680)", "T2 sequence (whole entry)": "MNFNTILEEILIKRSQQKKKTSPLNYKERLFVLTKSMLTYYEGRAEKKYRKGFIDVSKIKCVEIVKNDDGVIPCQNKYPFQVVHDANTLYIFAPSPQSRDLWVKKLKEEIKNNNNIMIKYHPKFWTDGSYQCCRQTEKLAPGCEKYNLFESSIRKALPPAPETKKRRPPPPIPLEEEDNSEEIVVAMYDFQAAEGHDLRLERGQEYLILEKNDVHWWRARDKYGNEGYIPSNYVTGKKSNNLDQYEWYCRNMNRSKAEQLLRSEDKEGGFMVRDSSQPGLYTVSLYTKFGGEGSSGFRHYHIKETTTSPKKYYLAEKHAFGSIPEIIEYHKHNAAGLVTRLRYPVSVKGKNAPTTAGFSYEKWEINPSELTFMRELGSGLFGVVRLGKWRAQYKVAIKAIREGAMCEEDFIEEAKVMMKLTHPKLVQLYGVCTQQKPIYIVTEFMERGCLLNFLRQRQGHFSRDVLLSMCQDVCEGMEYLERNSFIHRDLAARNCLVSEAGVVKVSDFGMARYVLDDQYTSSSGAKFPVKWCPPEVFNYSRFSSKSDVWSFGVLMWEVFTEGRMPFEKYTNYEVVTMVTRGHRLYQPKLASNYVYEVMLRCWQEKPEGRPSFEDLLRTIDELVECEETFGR", "assay": "Binding affinity to wild-type human partial length TEC (L341 to D620 residues) expressed in bacterial expression system assessed as residual binding level at 10000 nM by Kinomescan method relative to control", "outline": "as §1"}, "[4]": {"target": "T3, Tyrosine-protein kinase JAK3 (Homo sapiens) (UniProt P52333)", "T3 sequence (whole entry)": "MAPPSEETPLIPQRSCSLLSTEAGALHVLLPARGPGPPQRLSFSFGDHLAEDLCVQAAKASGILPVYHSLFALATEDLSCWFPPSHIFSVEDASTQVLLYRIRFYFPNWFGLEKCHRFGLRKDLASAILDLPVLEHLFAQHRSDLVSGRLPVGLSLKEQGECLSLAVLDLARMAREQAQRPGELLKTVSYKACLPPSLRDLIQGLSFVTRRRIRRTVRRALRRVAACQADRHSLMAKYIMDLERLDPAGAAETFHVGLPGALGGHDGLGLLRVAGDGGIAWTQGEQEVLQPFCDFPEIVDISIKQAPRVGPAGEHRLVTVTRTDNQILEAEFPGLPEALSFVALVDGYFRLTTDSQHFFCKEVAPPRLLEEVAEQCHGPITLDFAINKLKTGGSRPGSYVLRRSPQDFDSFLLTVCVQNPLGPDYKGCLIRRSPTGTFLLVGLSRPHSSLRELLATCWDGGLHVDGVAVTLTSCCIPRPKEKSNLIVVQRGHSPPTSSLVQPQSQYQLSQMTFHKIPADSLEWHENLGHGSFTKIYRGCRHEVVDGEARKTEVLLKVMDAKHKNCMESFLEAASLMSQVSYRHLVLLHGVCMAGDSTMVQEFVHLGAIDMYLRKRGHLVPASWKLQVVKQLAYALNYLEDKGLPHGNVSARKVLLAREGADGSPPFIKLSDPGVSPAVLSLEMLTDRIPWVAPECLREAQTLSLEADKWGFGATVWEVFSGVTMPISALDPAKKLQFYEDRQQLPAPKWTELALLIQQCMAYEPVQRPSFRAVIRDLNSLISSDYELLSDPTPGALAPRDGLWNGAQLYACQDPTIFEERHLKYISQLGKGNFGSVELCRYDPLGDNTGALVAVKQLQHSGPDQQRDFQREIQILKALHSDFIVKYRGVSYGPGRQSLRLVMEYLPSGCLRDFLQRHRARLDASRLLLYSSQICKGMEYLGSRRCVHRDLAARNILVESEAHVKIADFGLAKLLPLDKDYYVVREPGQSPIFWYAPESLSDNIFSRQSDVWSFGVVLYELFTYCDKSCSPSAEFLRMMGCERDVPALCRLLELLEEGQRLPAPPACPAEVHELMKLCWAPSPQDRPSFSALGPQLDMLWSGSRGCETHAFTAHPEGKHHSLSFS", "assay": "Binding affinity to wild-type human partial length JAK3 JH1 catalytic domain (I781 to S1124 residues) expressed in mammalian expression system assessed as residual binding level at 10000 nM by Kinomescan method relative to control", "outline": "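KINOMEscan competition-binding profiling at a single concentration of 10,000 nM across a panel that included 395 non-mutant kinases. Binding is read out as percent of control. Kinases with less than 10% of control were counted as hits for the S(10) selectivity score, which is the number of non-mutant hits divided by the number of non-mutant kinases tested.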"}, "[5]": {"assay": "Cmax in rat at 23.6 mg/kg, po", "type": "ADME, organism-based", "design": "dose 23.6 mg/kg, route oral", "conditions": "in vivo", "outline": "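Rat pharmacokinetics: single IV injection at 5 mg/kg or oral dosing at 20 mg/kg (23.6 mg/kg oral for one compound). Plasma parameters t1/2, CL, Vss, AUC(0-inf), Cmax, Tmax and oral bioavailability F were derived from the concentration–time profiles.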"}}, "data": [{"smiles": "CN(C)C/C=C/C(=O)Nc1cccc(-c2c(-c3ccccc3)oc3ncnc(N[C@H](CO)c4ccccc4)c23)c1", "values": [{"measurement": "half-life", "setting": "[1]", "value": 204, "unit": "min"}, {"measurement": "Activity", "setting": "[2]", "value": 4.8, "unit": "%"}, {"measurement": "Activity", "setting": "[3]", "value": 5.6, "unit": "%"}, {"measurement": "Activity", "setting": "[4]", "value": 0, "unit": "%"}, {"measurement": "Cmax", "setting": "[5]", "value": 508, "unit": "ng/mL"}]}]}
